Screens: PubChem, several laboratories
Sampled rows, rich in hits. Any-hit rate of the full collection: about 1.4%.
UCH37 inh – blocks the human deubiquitinase UCH37. Q9Y5K5. purified proteasome/UCH37, Ub-AMC cleavage fluorescence. inhibition, % (test concentration not listed). 330,000 tested, 0.33% active. AID 588478;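 active means mean inhibition over replicate wells above about 20%, limit read from the data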;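 further: 0% = compound-free wells with enzyme and 100% = wells lacking proteasome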
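assay system = human UCH37 enzyme supplied as purified proteasome complex | amount = proteasome at 0.15 nM in the dispensed enzyme solution | schedule = 30 min compound-proteasome preincubation then 25 min substrate reaction, room temperature | measured by = fluorescence, ex 355 nm, em 460 nm | benchmarks = no-proteasome wells (full inhibition) and compound-free wells (no inhibition)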
Tb MetRS inh – Trypanosoma brucei MetRS inhibition; inhibition, % at 11.9 µM; 360,000 tested, 0.4% active; purified T. brucei MetRS, ATP depletion, Kinase-Glo luminescence;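 active means inhibition above a per-plate cutoff of the control wells' mean inhibition plus 3 SD, cut at about 5.5% in these data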;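 further: 0% = DMSO wells median and 100% = median of wells with control inhibitor compound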
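Measured by: Kinase-Glo luciferase luminescence reporting remaining unconsumed ATP. Material: purified T. brucei MetRS enzyme. Doses: 11.9 µM compound single dose, 0.9% DMSO. Medium: HEPES buffer containing pyrophosphatase, BSA, spermine, DTT. Times: 15 min preincubation, 2 h reaction, all 25 °C. Reagent: methionine, ATP and bulk E. coli tRNA.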
ATG4B inhibitor – inhibitors of human ATG4B cysteine protease; Q9Y4P1; ATG4B cleavage of LC3-PLA2, NBD-HPC fluorescence, 1 h; inhibition, % at 8.33 µM; 340,000 tested, 0.51% active; AID 504462; in the data active means inhibition above about 40%
Target sequence (Q9Y4P1 whole entry, looked up): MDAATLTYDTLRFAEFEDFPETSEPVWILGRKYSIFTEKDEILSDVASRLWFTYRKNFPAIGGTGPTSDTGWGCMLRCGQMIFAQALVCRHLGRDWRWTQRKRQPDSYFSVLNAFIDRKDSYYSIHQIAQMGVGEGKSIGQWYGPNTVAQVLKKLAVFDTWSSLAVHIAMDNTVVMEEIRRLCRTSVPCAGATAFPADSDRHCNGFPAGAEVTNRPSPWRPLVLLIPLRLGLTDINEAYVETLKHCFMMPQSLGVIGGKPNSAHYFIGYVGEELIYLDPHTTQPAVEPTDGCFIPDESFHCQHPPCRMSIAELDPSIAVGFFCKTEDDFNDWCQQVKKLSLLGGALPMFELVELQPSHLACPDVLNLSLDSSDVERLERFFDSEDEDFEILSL
Rin1-Abl PPI inh – human Rin1-Abl interaction inhibition | inhibition, % at 7.35 µM | TR-FRET Rin1/Abl binding, biochemical | P00519+Q13671 | 360,000 tested, 0.4% active; in the data active means inhibition above about 5%, passing the limit was not always enough
UCH37 confirm – confirmation of human UCH37 deubiquitinating enzyme inhibitors; Proteasome-bound UCH37, Ub-AMC cleavage fluorescence; 480 tested, 27% active; inhibition, % at 20 µM; shares compounds with UCH37 inh;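 active means average inhibition over replicates above about 50%, so the earlier screening hit is confirmed, limit read from the data; inactive means the rest, counted as false positives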;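 further: based on cleavage rate fitted by regression over a 30 min kinetic read; 0% = proteasome plus Ub-AMC and 100% = Ub-AMC without proteasome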
Starred values were filed as active, the others as inactive; · = no result shown.

SMILES	UCH37 inh	Tb MetRS inh	ATG4B inhibitor	Rin1-Abl PPI inh	UCH37 confirm
CN1CCC[C@@H]1CCNC(=O)c1cccc2c1C(=O)c1ccc(N3CCCC3)cc1S2(=O)=O	52.2*	-0.2	-5.7	-10.5	13.0
O=C(Cc1ccc([N+](=O)[O-])cc1)Nc1ccc(O)cc1C(=O)O	4.2	0.0	3.8	-0.7	·
Cc1nn(-c2nnc(C)c(=O)[nH]2)c(C)c1SCC(=O)Nc1ccc(F)cc1	-0.8	-0.8	-9.0	-3.0	·
O=C(Cc1ccc(S(=O)(=O)N2CCOCC2)s1)N1CCN(S(=O)(=O)c2ccccc2[N+](=O)[O-])CC1	2.1	-0.3	-57.2	0.5	·
N#C/C(=C\c1ccc(N2CCOCC2)o1)C(=O)NCC1CCCO1 (stereo not given)	30.7*	-0.3	-1.0	-21.2	40.1
CCC(=O)N(C)C[C@@H]1Oc2cc(Br)ccc2S(=O)(=O)N([C@@H](C)CO)C[C@@H]1C	·	-0.1	·	-0.2	·
COc1ccc(C2CC(O)(c3ccccc3)Oc3cc(OC)cc(OC)c32)cc1 (stereo not given)	0.0	-0.2	-3.4	-1.7	·
O=C(CN1C(=O)c2ccccc2C1=O)NC1CCC(O)CC1 (stereo not given)	3.8	-0.4	-9.6	-2.5	·
COc1ccccc1-n1cnnc1SCC(=O)NCc1cccs1	0.7	0.3	0.6	0.5	·
COCCNC(=O)/C(C#N)=C/c1ccc(-c2ccc(OC)cc2[N+](=O)[O-])o1	51.9*	-0.5	-2.2	-1.5	30.3
COCCCNC(=S)NNC(=O)c1ccc2c(c1)OCO2	37.3*	-0.1	-10.1	-2.1	21.9
Oc1ccc(N=Nc2ccccc2-c2nn[nH]n2)c(O)c1	26.9*	-0.2	-5.1	-2.6	25.8
COc1ccc(C)cc1S(=O)(=O)NCCC1=CCCCC1	58.3*	-0.9	-5.8	-0.9	8.1
Cc1c(C(=O)NCc2cccc(Cl)c2)sc(=O)n1Cc1cccc(F)c1	·	1.4	·	-1.0	·
CCn1cc(C(=O)OCC(=O)Nc2ccccc2OC(F)F)c(=O)c2ccc(C)nc21	1.4	-0.1	-1.8	0.6	·
COc1cc(C(C(=O)NC2CCCC2)N(Cc2ccco2)C(=O)c2snc(C(N)=O)c2N)cc(OC)c1OC (stereo not given)	-72.4	-1.4	-13.3	2.0	·
COCCNC(=O)/C(C#N)=C/c1ccc(N2CCOCC2)o1	37.6*	-0.2	18.6	-25.3	36.1
C=CCc1c(C)nc(C)nc1N/N=C/c1ccccc1O	·	-0.5	-4.6	-1.0	·
COC/C=C/C1=CC2=CC(=O)C(C)(OC(=O)c3cnc4ccccc4n3)C(=O)C2=CN1C1CC1 (stereo not given)	47.3*	0.1	-3.6	-0.1	23.8
CCOc1ccc(C(=O)NCCC2=CCCCC2)cc1OCC	31.9*	1.0	17.2	-0.8	35.3
CC(=O)[C@H]1[C@@H]2C(=O)N(c3cccc(Cl)c3)C(=O)[C@@H]2[C@H]2c3ccccc3C=CN21	39.9*	0.1	-4.0	0.9	-8.7
CCOc1ccc(N2CC(C(=O)N3CCc4ccccc43)CC2=O)cc1 (stereo not given)	2.2	-1.0	3.9	2.8	·
CN(C)c1ccc(C(C(=O)NC2CCCCC2)N(Cc2ccco2)C(=O)c2snc(C(N)=O)c2N)cc1 (stereo not given)	68.2*	-0.7	9.4	0.2	-20.6
COc1ccc(CSC(=N)N)cc1[N+](=O)[O-]	2.2	-0.8	-8.8	1.0	·
CN(C[C@H](Cc1ccccc1)N(C[C@H](c1ccccc1)N(CCc1ccccc1)N=O)N=O)N=O	4.0	-0.1	-4.9	-2.5	·
SMILES	UCH37 inh	Tb MetRS inh	ATG4B inhibitor	Rin1-Abl PPI inh	UCH37 confirm
O=C(NCCC1=CCCCC1)c1cc(COc2ccc(F)cc2Cl)on1	7.2	0.2	17.5	2.3	·
Clc1ccc(Nc2nc(-c3ccncc3)cs2)cc1	49.4*	-0.5	-3.8	2.2	27.1
S=C(NCc1ccccc1)Nc1ccc(Cl)cc1	2.8	0.4	26.6	3.0	·
COc1ccc2nc(NCc3ccccc3)[nH]c2c1	2.9	1.3	18.8	-3.0	·
CCOC(=O)C(=O)c1csc(NC(=O)COc2ccc(N(C)S(=O)(=O)c3ccc(F)cc3)cc2)n1	0.8	-1.0	-8.9	2.1	·
COc1ccccc1CNC(=O)CN(c1cccc([N+](=O)[O-])c1)S(C)(=O)=O	3.4	0.4	0.4	2.2	·
CN(CC(=O)Nc1c(Cl)cccc1Cl)C(=O)c1ccc(-n2cncn2)c([N+](=O)[O-])c1	2.9	0.7	-2.3	1.4	·
COc1ccccc1NC(=O)COc1ccccc1C(=O)c1cnn(-c2ccccc2)c1	37.0*	-0.1	14.4	0.3	-6.1
COc1ccc(S(=O)(=O)N2CCN(C(=O)CN3C(=O)NC(C)(c4ccc5ccccc5c4)C3=O)CC2)cc1 (stereo not given)	4.3	-0.7	-16.7	-2.1	·
COc1ccc(C(=O)c2ccccc2)c2c(O)ccc(C(=O)c3ccccc3)c12	40.7*	0.6	-9.2	0.1	-6.6
CN(CC(=O)Nc1cccc(F)c1)C(=O)/C=C/c1ccc(S(=O)(=O)N2CCCCCC2)cc1	-1.3	-0.2	-17.5	3.0	·
N#C/C(=C\c1ccc(N2CCOCC2)o1)C(=O)NC1CCCCC1	29.6*	-0.2	-5.3	-16.3	20.2
N=C1/C(=C/c2ccc(-c3cccc(C(=O)O)c3)o2)C(=O)N=C2SC=C(c3ccccc3)N12	25.8*	1.7	6.6	4.5	66.4*
COc1cc(NCCCCCCN)c2ncccc2c1OC	69.2*	0.3	10.1	4.2	69.9*
CC(=O)N1CCCc2cc(S(=O)(=O)NCCC3=CCCCC3)ccc21	54.5*	0.1	-13.1	-0.2	76.1*
COc1ccc(C)cc1S(=O)(=O)N1CCC(C(=O)NCCC2=CCCCC2)CC1	32.4*	-0.2	-4.8	-1.3	5.7
CC(C)c1ccc(C(CC(=O)O)N2Cc3ccccc3C2=O)cc1 (stereo not given)	61.6*	-0.2	-10.2	-2.4	80.5*
Cc1[nH][nH]c(=O)c1C(c1c(C)[nH][nH]c1=O)c1cn(C)c2ccccc12	89.6*	-0.7	-8.0	-1.1	56.7*
CCc1cc[n+](C2=C([O-])c3ccccc3C(=O)/C2=N\S(=O)(=O)c2cccs2)cc1	56.6*	0.8	6.7	-3.8	62.3*
NC(=O)NC(=O)COC(=O)CC12CC3CC(CC(C3)C1)C2	1.0	-1.2	-11.8	-3.3	·
CS(=O)(=O)NCCC1=CCCCC1	43.8*	-0.2	-13.2	1.0	79.6*
CN(C[C@H](c1ccccc1)N(C[C@H](Cc1ccccc1)N(CCc1ccccc1)N=O)N=O)N=O	37.2*	-0.1	-2.9	0.5	9.4
Cc1cc(C(=O)COc2ccc(C#N)cc2)c(C)n1C1CC1	-1.8	-0.3	-1.9	-3.6	·
NC1=C(Cl)C(=O)c2ccc(S(N)(=O)=O)cc2C1=O	89.1*	3.4	38.1	-9.5	92.2*
Cc1ccccc1NS(=O)(=O)c1cc(C(=O)NCCC2=CCCCC2)ccc1Cl	54.7*	2.0	1.1	-1.9	46.7
CCOc1cc(CNCc2ccc(C(=O)O)cc2)ccc1OC	1.4	-0.2	-0.9	2.6	·
